# Bioassay records: PubChem BioAssay, several laboratories
# SMARCA2 act: SMARCA2 (BRM) function activators, primary screen, cell-based, luminescence, high throughput; MG213 cells, MMTV-luciferase reporter, dexamethasone, overnight; activation, % at 9.1 µM; hit rate 1% among 370,000; in the data active = activation above about 7.8%;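 note: 0% = vehicle wells and 100% = reference activator wells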
# Yeast superoxide: reduction of superoxide in aged yeast, primary screen, HTS. S. cerevisiae aged cells, superoxide DHE fluorescence; hits give low values. superoxide response (% of plate mean), % at 10 µM. hit rate 0.18% among 330,000. AID 2690, 2010;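 active = superoxide response under a set limit, about three screen SD below normal, cut at about 65% in these data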;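 note: yeast aged for seven days with compound at 30 °C before DHE staining; 100% = average MFI of all compound-treated wells on the plate with controls excluded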
# AHR act: AHR activators, primary screen, cell-based, luminescence, luciferase reporter, human; Aryl hydrocarbon receptor (Homo sapiens), P35869; AHR-responsive luciferase reporter cells; activation, % at 5 µM; hit rate 2.5% among 320,000; AID 2796, 2010; in the data active = activation above about 47%;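 note: 0% = vehicle wells and 100% = reference agonist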
# Target sequence (P35869 whole entry, looked up): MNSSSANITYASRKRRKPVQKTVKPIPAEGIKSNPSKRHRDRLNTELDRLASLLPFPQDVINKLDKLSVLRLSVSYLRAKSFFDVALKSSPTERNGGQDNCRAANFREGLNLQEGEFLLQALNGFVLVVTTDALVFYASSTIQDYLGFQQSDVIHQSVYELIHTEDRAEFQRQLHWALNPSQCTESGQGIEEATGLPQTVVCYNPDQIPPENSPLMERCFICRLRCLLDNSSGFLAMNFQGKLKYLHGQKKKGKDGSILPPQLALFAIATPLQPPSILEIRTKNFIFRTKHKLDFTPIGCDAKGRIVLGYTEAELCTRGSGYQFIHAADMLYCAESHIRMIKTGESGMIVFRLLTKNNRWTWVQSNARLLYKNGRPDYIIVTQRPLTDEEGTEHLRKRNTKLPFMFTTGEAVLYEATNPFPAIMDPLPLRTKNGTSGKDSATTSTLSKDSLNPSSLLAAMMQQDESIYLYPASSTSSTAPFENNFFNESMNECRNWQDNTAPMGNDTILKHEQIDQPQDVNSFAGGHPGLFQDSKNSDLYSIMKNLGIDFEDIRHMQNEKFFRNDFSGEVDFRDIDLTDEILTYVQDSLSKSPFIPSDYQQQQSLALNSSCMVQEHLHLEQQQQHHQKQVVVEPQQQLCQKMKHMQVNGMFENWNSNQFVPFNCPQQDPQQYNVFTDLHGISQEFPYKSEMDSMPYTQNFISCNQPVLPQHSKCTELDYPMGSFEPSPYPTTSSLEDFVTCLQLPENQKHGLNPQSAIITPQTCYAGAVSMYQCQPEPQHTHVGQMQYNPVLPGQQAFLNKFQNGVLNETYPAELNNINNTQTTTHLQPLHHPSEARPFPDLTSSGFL
# Lipid droplet: inhibitors of hepatocyte lipid droplet formation, primary screen, imaging, high-throughput imaging, BODIPY stain | AML12 mouse hepatocytes, oleate lipid droplets | inhibition, % at 6.5 µM | hit rate 0.4% among 240,000 | AID 1656, 2009;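 active = lipid droplet intensity inhibited by at least 50%, with more than 500 cells counted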
#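 Assay system: AML12 mouse liver cells | Compound dosing: One dose, 6.5 µM compound | Read-out basis: Droplet intensity reduction, % inhibition | Measured by: Fluorescence imaging, 20x objective, two fields per well | Schedule: Overnight treatment with compound plus oleate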
# SR-BI uptake up: activators of SR-BI mediated DiI-HDL uptake, primary screen, ldlA[mSR-BI] CHO cells, DiI fluorescence; 3 h; 100 = double the neutral-control signal; activation, % at 12.5 µM; hit rate 0.096% among 320,000;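 active = mean replicate activation of at least 60% and every replicate at or above 60%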;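 note: 0% = median plate neutral-control signal and 100% = twice that signal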
#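 Assay system: LDL receptor-deficient CHO ldlA cells overexpressing murine SR-BI / Medium: BSA-supplemented, HEPES-buffered Ham's F12, pH 7.4 / Probe or stimulus: DiI-labelled HDL at 10 µg/mL final / Timing: compound with DiI-HDL co-incubation, 3 h at 37 °C / Technique: bottom-read cell fluorescence after medium removal, ex 550/em 595 nm / Measure: HDL uptake via cellular fluorescence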
# SR-BI HDL uptake: inhibitors of SR-BI mediated HDL lipid uptake, primary screen, ldlA[mSR-BI] cells, fluorescence, single point; Scavenger receptor class B member 1 (Mus musculus), Q61009; ldlA[mSR-BI] CHO cells, DiI-HDL uptake fluorescence, 3 h; inhibition, % at 12.5 µM; hit rate 0.96% among 320,000; AID 488896, 2010;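 active = mean replicate inhibition of at least 70% and a set share of replicates each scoring 70 or more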;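 note: 0% = median of neutral control wells and 100% = median of positive control wells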
# Lipid drop inh: hepatocyte lipid droplet accumulation inhibitors, confirmation, imaging, AML12 mouse hepatocytes, single concentration, high-content; inhibition, % at 5.2 µM; hit rate 65% among 870; AID 463183, 2010; shares compounds with Lipid droplet; BODIPY lipid droplet imaging; droplets induced with 100 µM oleic acid;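 active = inhibition of lipid droplet metric at least 50%, with more than 300 cells in each of four replicates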;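 note: plate controls were DMSO with oleic acid for no effect and 5 µM Triacsin-C for full effect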
# AML12 tox img: AML12 hepatocyte cytotoxicity, counter-screen for hepatic lipid droplet formation project, imaging, DAPI nuclear morphology imaging; shares compounds with Lipid droplet; AML12 mouse hepatocytes; hits give high values; cells fed 100 µM oleate overnight; z-score at 5 µM; hit rate 3% among 870; in the data active = z-score above about 6.3;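 note: compound exposure lasted overnight at 37 °C before fixation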
# AML12 tox ATP: AML12 hepatocyte cytotoxicity, confirmation, cytotoxicity control for hepatic lipid droplet formation project, cell-based, single concentration; shares compounds with Lipid droplet; AML12 mouse hepatocyte viability, ATP luminescence; cells loaded with 100 µM oleic acid; cytotoxicity, % at 50 µM; 530 tested, under 10 active; AID 463219, 2010;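 active = cytotoxicity above 50% in each of four replicates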;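 note: compound exposure lasted overnight at 37 °C before the ATP read; 0% = DMSO-treated cells and 100% = wells with no cells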
# * marks the source's active call; other numbers are inactive results; nt = not tested or not shown. Sampled rows, rich in hits. Any-hit rate of the full collection: about 4.3%.
SMILES,SMARCA2 act,Yeast superoxide,AHR act,Lipid droplet,SR-BI uptake up,SR-BI HDL uptake,Lipid drop inh,AML12 tox img,AML12 tox ATP
CNc1nc(Nc2ccc(C)c(Cl)c2)c2cnn(C)c2n1,1.4,94.0,36.7,3.6,-39.8,39.8,nt,nt,nt
COCCNC(=O)C[C@H]1CC[C@H]2[C@@H](COc3ccc(NC(=O)Nc4cccc(F)c4)cc3C(=O)N2C)O1,0.7,nt,nt,nt,nt,nt,nt,nt,nt
O=C(NCCc1ccccc1Cl)[C@@H]1CCCN1C(=O)[C@@H](NC(=O)N1CCOCC1)c1ccccc1,-4.1,nt,nt,nt,nt,nt,nt,nt,nt
O=c1c(C/C=C/c2ccccc2)c(O)ccn1CCc1c[nH]c2ccccc12,-4.5,106.8,4.8,60.1*,-2.8,2.8,105.5*,-0.194,13.1
Cc1ccc(C)c(NC(=O)Cn2cc(C(=O)C3CC3)c3ccccc32)c1,-3.2,104.8,1.9,75.2*,-7.9,7.9,93.7*,-0.527,18.9
COc1cccc(CNC(=O)[C@H]2CCCN2C(=O)[C@H]2CCCN2C(=O)c2ccccc2)c1,-0.3,nt,nt,nt,nt,nt,nt,nt,nt
CCCN1C(=O)/C(=C2/C=Cc3ccccc3N2CC)SC1=S,0.1,87.3,-2.5,84.9*,-55.2,55.2,105.3*,-0.132,12.9
COc1ccc(CCn2ccc(O)c(Cc3ccc(Cl)cc3)c2=O)cc1OC,-1.8,105.8,-3.1,61.0*,27.1,-27.1,106.1*,0.554,4.0
COc1ccc(NC(=O)Cc2csc(NC(=O)Nc3ccccc3OC)n2)c(OC)c1,1.6,96.5,0.4,nt,-64.0,64.0,nt,nt,nt
Nc1nn(-c2ccccc2)c2ccc([N+](=O)[O-])cc12,2.5,107.1,0.7,-0.7,-16.7,16.6,nt,nt,nt
CCOC(=O)c1ccc(NC(=O)CSc2nc3c(c(=O)n2CC)SC(C)C3)cc1 (configuration not stated),-4.6,87.3,-0.6,51.9*,-21.2,21.2,78.9*,-0.85,11.9
CCN(CC)CCn1c(=N)n(CC(O)c2ccc(OC)c(OC)c2)c2ccccc21 (configuration not stated),-0.7,92.3,-1.1,0.0,15.3,-15.4,nt,nt,nt
CCN(CC)C(CNC(=O)CSc1nnnn1-c1c(C)cccc1C)c1ccco1 (configuration not stated),-2.2,nt,nt,nt,-15.5,15.5,nt,nt,nt
O=C(O)c1ccc(/C=N/Nc2nc3ccccc3[nH]2)cc1,-4.9,105.1,15.4,-4.7,nt,nt,nt,nt,nt
COc1cccc(CN(C)C(=O)[C@@H](Cc2ccccc2)NC(=O)[C@H]2O[C@@H](n3ccc(=O)[nH]c3=O)[C@H](O)[C@@H]2O)c1,-0.9,nt,nt,nt,nt,nt,nt,nt,nt
O=C(Cn1nnc(N2CCCCC2)n1)NN=Cc1ccccc1O,-5.9,nt,nt,nt,nt,nt,nt,nt,nt
NC(=Nc1cccc(F)c1)NC(=O)OCc1ccccc1,1.9,nt,nt,nt,nt,nt,nt,nt,nt
COc1ccc(NC(=S)NC(=O)c2ccccc2Cl)cc1,0.0,96.7,-7.7,56.8*,-14.4,14.4,38.6,0.0168,nt
Cc1ccc(S(=O)(=O)NCc2ccc(C(=O)NC3CC3)cc2)cc1,2.1,100.3,-0.5,60.0*,-2.8,2.8,62.5,0.0739,7.7
Cc1cc(C(=O)Nc2ccccc2)c2ccccc2n1,-1.4,103.0,34.2,11.4,-13.8,13.8,nt,nt,nt
COc1ccc(C(C#N)N2CCOCC2)cc1 (configuration not stated),-0.6,99.3,1.2,52.7*,1.9,-1.9,26.0,-1.06,nt
COc1cc(C2N3CC4(C)CN2CC(C)(C3)C4)ccc1O (configuration not stated),3.3,104.0,-2.3,91.5*,31.2,-31.2,5.0,-1.55,nt
CCN1CCN(c2c(/C=C3\SC(=S)N(Cc4ccco4)C3=O)c(C)c(C#N)c(=O)n2C)CC1,-4.1,69.5,0.4,64.9*,-0.3,0.3,9.0,-0.444,nt
CCOc1ccc(C(=O)CCC(=O)NCC(=O)OCc2ccccc2)cc1OCC,-1.5,106.5,2.8,92.9*,-3.1,3.1,72.7*,-0.476,8.5
CC(=O)c1ccc(N2CCCC2)c(F)c1,nt,94.8,-9.4,52.8*,nt,nt,23.1,-0.965,nt
SMILES,SMARCA2 act,Yeast superoxide,AHR act,Lipid droplet,SR-BI uptake up,SR-BI HDL uptake,Lipid drop inh,AML12 tox img,AML12 tox ATP
O=C(Nc1cccc(Br)c1)c1cccc(OC(=S)N2CCOCC2)c1,-3.9,114.6,2.8,59.4*,nt,nt,95.2*,0.946,18.7
COC(=O)[C@]12C[C@H](CC(=O)N3CCOCC3)C(=O)N(Cc3ccco3)C1=C[C@H](C(C)(C)C)O[C@@H]2C,2.1,nt,nt,nt,nt,nt,nt,nt,nt
O=C(Nc1ccc(Cl)cc1)C1CCCN1S(=O)(=O)c1cccc2cccnc12 (configuration not stated),-5.5,nt,nt,nt,nt,nt,nt,nt,nt
COc1ccc2nc(NC(=O)c3ccc(NC(=O)C4CCCO4)cc3)sc2c1 (configuration not stated),-1.7,113.0,14.5,-0.8,-69.2,69.2,nt,nt,nt
O=C1c2ccccc2C(=O)c2c(Nc3ccc(CCO)cc3)ccc(O)c21,-0.8,115.6,68.5*,113.1*,-93.3,93.3*,114.7*,0.442,nt
CC(C)CNc1cccc2c1S(=O)(=O)N(Cc1cn(Cc3cccc(F)c3)nn1)Cc1ccccc1O2,1.2,nt,nt,nt,nt,nt,nt,nt,nt
COc1ccc(C(=O)OC(C)C(=O)NC(C)CCc2ccccc2)cc1OC (configuration not stated),1.2,119.6,-2.3,103.4*,10.8,-10.8,107.3*,-0.0177,14.3
Cn1c(=O)c2cc(S(=O)(=O)N3CCN(c4ccc(F)cc4)CC3)ccc2n(C)c1=O,4.3,nt,nt,nt,nt,nt,nt,nt,nt
Cc1cccc2cc(/C=N/Nc3ccc(C(=O)O)cc3)c(Cl)nc12,6.0,106.6,5.8,8.7,0.9,-0.9,nt,nt,nt
COc1ccc(C(=O)OCC(=O)NC(C)CCc2ccccc2)c(OC)c1 (configuration not stated),2.0,82.5,1.2,75.4*,4.0,-4.0,66.7,0.647,7.1
O=C(Nc1cccc(Cn2cccn2)c1)c1cc2c(s1)CCCC2,-1.3,90.5,-1.9,55.2*,-40.7,40.7,57.4,-0.112,25.8
CCOc1ccc(CCNC(=O)CCc2nnc3ccc(N4CCCCC4)nn23)cc1OCC,-0.8,84.7,0.9,86.5*,-37.5,37.5,108.8*,0.411,10.4
CCOC(=O)c1ccc(NC(=O)CCOc2ccc(C)cc2)cc1,1.1,95.2,-1.9,65.6*,-6.5,6.5,89.7*,-0.812,6.1
